Assay [1] concerns the target Protein-arginine deiminase type-2 (Homo sapiens, UniProt Q9Y2J8). In words: Binding affinity to human PAD2 expressed in HEK293T cells assessed as protein occupancy preincubated for 15 mins followed by ionomycin addition measured after 1 hr in presence of CaCl2 by RIBFA probe based SDS-PAGE analysis. Type of assay: cell-based. An outline of the steps:
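Adherent HEK293T/PAD2 cells at 80–90% confluence in HBS with 2 mM CaCl₂ at 37 °C. Inhibitor (in DMSO) added for 15 min, then ionomycin (0.5 μM final) for 1 h. Cells washed and lysed in 1% Triton X-100. Lysate (2 μg/μL) labelled with RIBFA probe (2 μM) plus 2 mM CaCl₂ for 1 h at 37 °C. PAD2 occupancy expressed relative to DMSO control.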

The target in assay [2] is Protein-arginine deiminase type-4 (Homo sapiens) (UniProt Q9UM07). Put plainly: Ratio of Kinact to Ki for recombinant full length N-terminal GST-tagged human PAD4 expressed in Escherichia coli Rosetta cells preincubated for 10 mins followed by BAEE substrate addition measured after 15 mins by COLDER assay. The method, boiled down: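 Enzyme at 2.0 μM (PAD1, PAD2, PAD4) or 5.0 μM (PAD3) incubated at 37 °C with various inhibitor concentrations in 50 mM HEPES, 10 mM CaCl₂, 2 mM DTT, pH 7.6. Timed aliquots moved into substrate mix: 10 mM BAEE, or 10 mM BAA for PAD3. Selectivity ratios taken from these values.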

In ChEMBL document CHEMBL4177546, “Development of a Selective Inhibitor of Protein Arginine Deiminase 2” (J Med Chem, 2017) one finds EC50 and Ratio data, which are given here for 1 compound.

Chain of Protein-arginine deiminase type-4 (Homo sapiens) (Q9UM07 whole entry): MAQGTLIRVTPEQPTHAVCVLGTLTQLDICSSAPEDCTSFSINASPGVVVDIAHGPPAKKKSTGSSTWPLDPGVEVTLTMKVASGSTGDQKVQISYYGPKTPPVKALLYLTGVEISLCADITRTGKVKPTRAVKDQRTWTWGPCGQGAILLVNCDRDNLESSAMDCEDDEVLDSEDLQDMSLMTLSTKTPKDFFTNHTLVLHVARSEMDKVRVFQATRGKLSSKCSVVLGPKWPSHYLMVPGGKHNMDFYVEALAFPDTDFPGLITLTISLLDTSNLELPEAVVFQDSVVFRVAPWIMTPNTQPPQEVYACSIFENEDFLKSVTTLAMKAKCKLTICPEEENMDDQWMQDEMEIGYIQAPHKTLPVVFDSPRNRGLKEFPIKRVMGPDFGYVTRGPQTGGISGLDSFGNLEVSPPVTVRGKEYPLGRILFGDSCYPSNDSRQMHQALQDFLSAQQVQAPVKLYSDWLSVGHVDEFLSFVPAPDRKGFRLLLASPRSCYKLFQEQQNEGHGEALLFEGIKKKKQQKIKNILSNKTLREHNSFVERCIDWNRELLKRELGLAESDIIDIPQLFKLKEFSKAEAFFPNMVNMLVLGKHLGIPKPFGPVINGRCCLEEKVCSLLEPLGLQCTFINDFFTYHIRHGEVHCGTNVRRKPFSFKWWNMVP
Chain of Protein-arginine deiminase type-2 (Q9Y2J8 whole entry): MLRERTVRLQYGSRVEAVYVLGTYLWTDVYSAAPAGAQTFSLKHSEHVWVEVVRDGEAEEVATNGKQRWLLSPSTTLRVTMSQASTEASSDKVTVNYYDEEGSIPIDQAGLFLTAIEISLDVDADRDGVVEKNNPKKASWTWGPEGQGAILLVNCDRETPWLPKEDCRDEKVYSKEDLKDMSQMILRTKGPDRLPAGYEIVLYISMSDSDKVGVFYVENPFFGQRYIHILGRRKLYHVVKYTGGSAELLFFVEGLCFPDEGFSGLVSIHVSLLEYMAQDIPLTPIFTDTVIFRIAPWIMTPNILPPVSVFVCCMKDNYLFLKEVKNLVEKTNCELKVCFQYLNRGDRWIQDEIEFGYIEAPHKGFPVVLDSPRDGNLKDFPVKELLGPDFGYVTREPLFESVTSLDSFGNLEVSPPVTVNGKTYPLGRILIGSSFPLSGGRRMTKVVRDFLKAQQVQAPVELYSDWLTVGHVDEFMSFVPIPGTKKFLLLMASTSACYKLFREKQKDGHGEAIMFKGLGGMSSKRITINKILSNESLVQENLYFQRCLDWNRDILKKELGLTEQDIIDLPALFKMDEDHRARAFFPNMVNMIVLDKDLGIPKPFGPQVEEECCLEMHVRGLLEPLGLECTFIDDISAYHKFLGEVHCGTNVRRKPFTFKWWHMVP

What is called EC50 is the concentration needed to bring the measured effect to its halfway point. Consider `N=C(CF)NCCC[C@H](NC(=O)c1ccc(-c2ccccc2)cc1)c1nc2ccccc2[nH]1`, for which, in assay [1], the half-maximal effective concentration (EC50) came to 20.6 µM. In assay [2], the Ratio is 3750 M⁻¹ min⁻¹.
